Laboratory results published in ChEMBL document CHEMBL1148948, “Biotransformation of nobiletin by Aspergillus niger and the antimutagenic activity of a metabolite, 4'-hydroxy-5,6,7,8,3'-pentamethoxyflavone” (2004).
Calls of active or inactive are those of the source.

How the values were obtained:
Assay type in all cases: functional, organism-based
Conditions in all cases: Salmonella enterica subsp. enterica serovar Typhimurium
[1] = system: Salmonella typhimurium; test: Antimutagenic activity in Salmonella Typhimurium TA1535 carrying pSK1002 containing umuC'-lacZ fused gene assessed as suppression of furyfuramide-induced SOS response to alteration in DNA synthesis measured by beta-galactosidase activity by Umu test
Method in brief: (§1)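 S. typhimurium TA1535/pSK1002 (umuC′-′lacZ fusion on the plasmid). The overnight culture was diluted 50-fold in fresh TGA medium and grown at 37 °C to A600 0.25-0.30. SOS induction was read as β-galactosidase activity in Miller units. The S9 mix used rat liver S9 (phenobarbital/5,6-benzoflavone-pretreated males) with G-6-P, NADH and NADPH cofactors.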

[2] = system: Salmonella typhimurium; test: Antimutagenic activity in Salmonella Typhimurium TA1535 carrying pSK1002 containing umuC'-lacZ fused gene assessed as suppression of Trp-P-1-induced SOS response to alteration in DNA synthesis measured by beta-galactosidase activity by Umu test; method in brief: as §1
[3] = system: Salmonella typhimurium; test: Antimutagenic activity in Salmonella Typhimurium TA1535 carrying pSK1002 containing umuC'-lacZ fused gene assessed as suppression of 0.1 j/M2 UV light-induced SOS response to alteration in DNA synthesis measured by beta-galactosidase activity by Umu test; method in brief: as §1
[4] = system: Salmonella typhimurium; test: Antimutagenic activity in Salmonella Typhimurium TA1535 carrying pSK1002 containing umuC'-lacZ fused gene assessed as suppression of MeIQ-induced SOS response to alteration in DNA synthesis measured by beta-galactosidase activity by Umu test; method in brief: as §1

Measured: Activity

COc1ccc(-c2cc(=O)c3c(OC)c(OC)c(OC)c(OC)c3o2)cc1OC
active: [1] | [2] | [3] | [4]
